High-throughput results from PubChem BioAssay.
Only some compounds are listed: those with a hit (about 1.3% of all), similar ones and a draw of the others.
HNF4A DNA FP – change in binding of human HNF4 alpha to DNA; HNF4a-FITC DNA binding, fluorescence polarization, 1 h; activity change, % at 10 µM; actives 0.3% (n = 360,000); AID 1224865; in the data active means activity change above about 30%, passing the limit was not always enough
Target sequence (P41235 whole entry, looked up): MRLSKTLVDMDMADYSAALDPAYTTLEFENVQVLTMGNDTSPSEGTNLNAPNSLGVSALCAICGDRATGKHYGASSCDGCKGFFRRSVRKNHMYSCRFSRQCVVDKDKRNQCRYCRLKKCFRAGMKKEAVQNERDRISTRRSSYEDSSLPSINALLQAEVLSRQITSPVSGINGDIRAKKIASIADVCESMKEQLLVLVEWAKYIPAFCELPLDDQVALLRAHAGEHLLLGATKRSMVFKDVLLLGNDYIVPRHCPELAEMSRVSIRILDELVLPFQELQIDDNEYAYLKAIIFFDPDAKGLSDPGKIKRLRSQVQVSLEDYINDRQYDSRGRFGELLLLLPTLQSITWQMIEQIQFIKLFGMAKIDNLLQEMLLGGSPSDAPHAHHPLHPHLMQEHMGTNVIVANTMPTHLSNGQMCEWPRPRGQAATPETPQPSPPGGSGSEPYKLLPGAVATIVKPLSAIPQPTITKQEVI
Rpn11 inh – inhibitors of human proteasome Rpn11 | human 26S proteasome, Ub4-pepOG fluorescence polarization; 20S core pre-blocked with epoxomicin | O00487 | inhibition, % at 20 µM | actives 0.59% (n = 360,000);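 active means inhibition at 20 µM, scaled to each plate's controls, above about 33%, limit read from the data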
aDG glyco act – increases alpha dystroglycan glycosylation; Pro5-aDG cells, alpha-DG glycosylation AlphaScreen (IIH6); 0% Pro5, 100% B10-LARGE cell signal; activation, % at 10 µM; actives 0.22% (n = 360,000);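 active means activation of at least 8% versus controls, or a plate z-score of at least 8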;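 further: Pro5 are CHO cells carrying HIG-tagged alpha-DG that lacks glycosylation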
Xi reactivation – X-chromosome reactivation activator. XiGFP mouse fibroblasts, % GFP-positive cells imaging, 3 d; cells co-treated with 5-aza-dC sensitizer; scaled so ellipticine positive control = 100%. activation, % at 7.58 µM. actives 0.055% (n = 360,000). AID 743238;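 active means mean normalized replicate activation at least 10% and every replicate at or above 10%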;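 further: 0% = median of on-plate neutral control wells and 100% = ellipticine 6 µM median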
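Assay system: SV40-immortalized XiGFP fibroblast cells, line 68-5-11; buffer or medium: DMEM plus 5-aza-dC sensitizer; compound: one concentration, pinned; timing: compounds 3 days, fix/stain 15 min at room temperature; benchmarks: positive control ellipticine, 6 µM final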
CSN deneddyl inh – blocks human CSN-mediated cullin deneddylation | AID 651999 | actives 0.38% (n = 360,000) | inhibition, % at 12.5 µM | Purified CSN, SCF-Nedd8-OG deneddylation, fluorescence polarization;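 active means pattern-corrected inhibition above about 35%, with an unprinted fluorescence ratio check between 0.5 and 1.5, limit read from the data, passing the limit was not always enough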;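 further: 0% = enzyme with substrate and 100% = substrate without enzyme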
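Material: purified human Csn5 enzyme expressed in HEK293T cells / Medium: Tris buffer pH 7.5, NaCl, DTT, Tween-20, trehalose, ovalbumin / Compound dosing: 12.5 µM single point / Schedule: 90 min incubation of compound, enzyme and substrate at room temperature / Signal: fluorescence polarization of the substrate / Control set: no-enzyme wells high, enzyme-with-substrate wells low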
TPT1 inh – blocks Candida albicans tRNA 2'-phosphotransferase; actives 0.81% (n = 300,000); inhibition, % at 5 µM; recombinant caTPT1, FP RNA substrate dephosphorylation;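 active means inhibition above the mean of all tested compounds plus 3 SD, set per screening campaign, cut at about 24% in these data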;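 further: plate controls were DMSO alone for no effect and ferristatin control at 100 nM for full effect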
aDG glyco conf – alpha-DG glycosylation activation, confirmation | actives 17% (n = 600) | Pro5-aDG cells, IIH6 AlphaLISA; scaled to LARGE-overexpressing B10 cells as 100% | AID 651671 | shares compounds with aDG glyco act | activation, % at 10 µM (by protocol);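 active means activation of at least 7% in one or more replicates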;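 further: cells exposed to compound for two days before detection; 0% = DMSO-treated Pro5 cells and 100% = DMSO-treated B10-LARGE cells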
CSN5 deneddyl – validation of inhibitors of human CSN-mediated cullin deneddylation. AID 720654. Csn5 deneddylation of SCF-Nedd8OG, fluorescence polarization, 90 min. inhibition, % at 16.6 µM. actives 62% (n = 540). shares compounds with CSN deneddyl inh; in the data active means inhibition above about 50%;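 further: 0% = DMSO with enzyme and 100% = no enzyme wells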
MMP2 cntr CSN – blocks human MMP-2 in a CSN deneddylation counter-screen | shares compounds with CSN deneddyl inh | recombinant MMP-2, FRET substrate fluorescence, 60 min | inhibition, % at 16.6 µM | actives 33% (n = 540) | AID 720655;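 active means corrected plate-normalized z-score of 5 or more, or -5 or less, or inhibition of 15% or more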;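 further: plate controls were DMSO wells with enzyme for no effect and buffer wells lacking MMP-2 for full effect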
Thrombin cntr – thrombin (bovine) inhibition, counter-screen for CSN hits; shares compounds with CSN deneddyl inh; bovine thrombin cleavage of Ub4-pepOG, fluorescence polarization; actives 49% (n = 540); inhibition, % at 16.6 µM;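 active means inhibition at or above a set limit, with a fluorescence interference ratio between 0.5 and a set maximum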
The depositor's hits bear a star; · = not tested or not shown; + = active, no number; ! = not confirmed by another sample.

SMILES	HNF4A DNA FP	Rpn11 inh	aDG glyco act	Xi reactivation	CSN deneddyl inh	TPT1 inh	CSN5 deneddyl	MMP2 cntr CSN	Thrombin cntr	others
COCCCNc1nc2c(c(=O)[nH]c(=O)n2C)n1CC(O)COc1ccccc1 (stereo unspecified)	-3	5	11*	·	2	-3	·	·	·	aDG glyco conf=-1
Cc1ccc(-c2ccc([C@@H]3[C@@H](CO)N4C(=O)CN(C(=O)c5ccc(F)cc5)C[C@H]34)cc2)cc1	·	·	·	0	·	·	·	·	·
COCC(=O)N1C[C@@H]2[C@H](c3ccccc31)[C@@H](CO)N2C(=O)C1CCCCC1	·	·	·	0	·	·	·	·	·
CCc1cc(=O)oc2cc(C)c(CN3CCCC3)c(O)c12	-11	24	0	·	37*	2	89*	11	4
CCN1C(=O)/C(=C/C=C2\C=CN(CC)c3ccccc32)SC1=S	2	8	-1	0	4	2	·	·	·
O=C(Cc1cccs1)N/N=C\c1ccc([N+](=O)[O-])s1	-1	1	13*	0	1	-3	·	·	·	aDG glyco conf=3.9*
Cc1ccc(-c2cnc3c(c2)C(=O)N([C@@H](C)CO)C[C@@H](C)[C@@H](CN(C)C(=O)c2ccccc2)O3)cc1	·	·	·	-1	·	·	·	·	·
Oc1ccccc1N=Cc1c(O)ccc2ccccc12	106	·	2	0	85	·	·	·	·
N=C1/C(=C\c2ccc(-c3cc(Cl)cc(Cl)c3)o2)C(=O)N=C2SC=C(c3ccccc3)N12	4	14	0	0	5	8	·	·	·
C/C(=N\Nc1nc(C)cc(-c2ccccc2)n1)c1ccc(C)o1	4	17	4.6*	·	3	-1	·	·	·	aDG glyco conf=2
CSc1nc2nccc(-c3ccc(Oc4ccccc4)cc3)n2n1	-2	-1	0	·	-5	2	·	·	·
O=C1C(Cl)=C(NCCCO)C(=O)c2ccccc21	0	3	8.7*	·	1	-1	·	·	·	aDG glyco conf=3.2*
O=C(O)CCCN1C(=O)/C(=C\c2ccco2)SC1=S	-29	-7	0	0	42*	·	94*	30*	5
O=C1C(=O)c2c(ccc3ccccc23)-c2ccccc21	3	-7	0	0	40*	·	84*	14	-27
N#C/C(=C/c1ccc(O)c(O)c1)c1nc2ccccc2[nH]1	10	·	0	0	124*	21	+	-1	55*
O=C1NC(=O)C(=CC=Cc2ccccc2)S1	4	1	0	0	-3	·	·	·	·
COc1cc(/C=C/C(=O)OCC(=O)c2c(N)n(C)c(=O)n(C)c2=O)ccc1OC(F)F	2	3	0	0	0	0	·	·	·
Cc1ccc(CNc2ccc(O)cc2)cc1	1	-6	1	·	38*	·	87*	0	-30
C[C@@H]1CN([C@@H](C)CO)C(=O)CCCn2nncc2CO[C@@H]1CN(C)C(=O)Nc1ccc(C(C)(C)C)cc1	0	1	14*	0	0	·	·	·	·	aDG glyco conf=-1
CC(=O)N(C)C[C@@H]1Oc2ccc(N(C)C)cc2CC(=O)N(C)C[C@@H]1C	·	·	·	0	·	·	·	·	·
CCC(=O)N1C[C@@H](C)[C@H](OC)CN(C)C(=O)c2ccc(NC(=O)Nc3ccccc3)cc2OC[C@H]1C	·	·	·	0	·	·	·	·	·
C[C@H]1CN([C@@H](C)CO)C(=O)c2cc(NC(=O)CCCN(C)C)ccc2O[C@H]1CN(C)CC1CCCCC1	·	·	·	0	·	·	·	·	·
C[C@@H]1CN([C@@H](C)CO)C(=O)Cc2cc(NC(=O)CCN3CCOCC3)ccc2O[C@H]1CN(C)Cc1ccccc1	·	·	·	0	·	·	·	·	·
CCOc1ccc(C(=O)Nc2cc(-c3nc4ccccc4[nH]3)ccc2Cl)cc1[N+](=O)[O-]	202	-30	0	0	111*	-1	·	-4	-7
C[C@@H]1CN([C@@H](C)CO)C(=O)Cc2cc(NC(=O)NC3CCCCC3)ccc2O[C@H]1CN(C)Cc1ccc(Oc2ccccc2)cc1	·	·	·	-1	·	·	·	·	·
SMILES	HNF4A DNA FP	Rpn11 inh	aDG glyco act	Xi reactivation	CSN deneddyl inh	TPT1 inh	CSN5 deneddyl	MMP2 cntr CSN	Thrombin cntr	others
O=C1Nc2cc(C(=O)NCCN3CCCCCC3)ccc2S/C1=C\c1ccccc1	5	37	0	0	11	2	·	·	·
O=C(Nc1ccc(N2CCCCCC2)cc1)c1cccc(S(=O)(=O)N2CCOCC2)c1	0	4	2.8*	0	-10	·	·	·	·	aDG glyco conf=1
COc1cc(C#Cc2c(-c3cncn3C)n(C)c3ccc(-c4ccc(OC)c(OC)c4)cc23)cc(OC)c1	2	5	4	0	-1	·	·	·	·
Cc1cccc(C)c1NC(=O)CN1CCN(C(=O)CNC(=O)Cc2cccc3ccccc23)CC1	0	4	0	0	7	·	·	·	·
O=C(O)c1cc(-c2ccc(/C=C3\NC(=O)N(c4ccc(Cl)cc4)C3=O)o2)ccc1Cl	-35	16	0	0	40*	3	26	18*	10
CCCCCCc1nc2ccccc2c(=O)n1NC(=O)c1c(O)c2c(n(CC(C)C)c1=O)CCCC2	1	5	6.3*	·	2	2	·	·	·	aDG glyco conf=2
CCN1CCN(Cc2ccc(NC(=O)c3ccc(C)c(NC(=O)c4c[nH]c5cc(C(F)(F)F)ccc5c4=O)c3)cc2C(F)(F)F)CC1	55*	3	0	0	78*!	-3	90*	9	4
CC(C)CC#Cc1ccc2c(c1)O[C@H](CN(C)C(=O)c1ccccc1F)[C@@H](C)CN([C@H](C)CO)S2(=O)=O	·	·	·	0	·	·	·	·	·
C[C@H]1CN([C@@H](C)CO)C(=O)c2cc(-c3ccc(C#N)cc3)cnc2O[C@H]1CN(C)C(=O)CN(C)C	·	·	·	0	·	·	·	·	·
C[C@@H]1CN([C@H](C)CO)S(=O)(=O)c2ccc(C#CC3CC3)cc2O[C@@H]1CN(C)Cc1cccc(F)c1	·	·	·	-1	·	·	·	·	·
O=C(O)c1ccc(-n2cccc2/C=C2/NC(=O)N(c3cccc(Cl)c3)C2=O)cc1	-66	·	0	0	35	·	·	·	·
O=C(O)CSc1cc(C(=O)c2ccccc2O)cn2c(=O)c3c4c(sc3nc12)CCCC4	-31	-12	0	0	43*	·	31	42*	-21
COc1ccc(NC(=O)N(C)C[C@H]2Oc3ccc(NC(=O)CCN4CCOCC4)cc3CC(=O)N([C@H](C)CO)C[C@H]2C)cc1	·	·	·	0	·	·	·	·	·
CCCCNC1=CC(=O)C(=O)c2ccccc21	-3	4	6.9*	0	48*	-2	87*	4	0
